Assay results as given in ChEMBL document CHEMBL1153936, “Synthesis and pharmacological evaluation of (2-oxaadamant-1-yl)amines” (Bioorg Med Chem, 2009).
Activity calls are given as the source filed them. No cut-off for these calls is given here.

Columns and labels:
[1] = molecular target: Glutamate NMDA receptor; test: Antagonist activity against NMDA receptor in rat cerebellar granule neurons assessed as inhibition of NMDA -induced increase in intracellular calcium level by Fura-2 AM dye based fluorimetry; type: functional, cell-based
How it was run: (§1)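 Primary cerebellar granule neurons were grown on poly-L-lysine-coated glass coverslips and used after 7–14 days in vitro. Cells were loaded with 6 μM Fura-2 AM for 45 min. Fluorometry was done in Locke-Hepes buffer at 37 °C with mild agitation, recorded over 1200 s. Cells were stimulated with NMDA or glutamate at 100 μM plus 10 μM glycine. Test compound was then added at cumulative rising concentrations. IC50 came from variable-slope nonlinear regression of % inhibition. Values are means ± SEM, n ≥ 3 separate experiments on three culture batches.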

[2] = Antagonist activity against glutamate receptor in rat cerebellar granule neurons assessed as inhibition of glutamate-induced increase in intracellular calcium level by Fura-2 AM dye based fluorimetry; type: functional, cell-based; how it was run: as §1
[3] = tested on: Trypanosoma brucei; test: Antitrypanosomal activity against Trypanosoma brucei 427 assessed as parasite growth inhibition up to 5 mg/mL after 48 hrs; type: functional, organism-based
[4] = tested on: Trypanosoma brucei; test: Antitrypanosomal activity against Trypanosoma brucei 427 assessed as parasite growth inhibition after 48 hrs; type: functional, organism-based; details: Trypanosoma brucei, 427, 48 h
[5] = tested on: Vesicular stomatitis virus; test: Antiviral activity against Vesicular stomatitis virus assessed as inhibition of viral replication; type: functional, organism-based
How it was run: (§2)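 Cell-culture virus replication assay. Inhibition of virus-induced effects and compound cytotoxicity were scored by microscopic examination and confirmed by colorimetric MTS cell-viability readout.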

[6] = tested on: Sindbis virus; test: Antiviral activity against Sindbis virus assessed as inhibition of viral replication; type: functional, organism-based
How it was run: (§3)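 Cell-culture virus replication assays. Inhibition of viral replication and compound cytotoxicity were scored by microscopic examination, then confirmed by a colorimetric MTS cell viability assay.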

[7] = tested on: Respiratory syncytial virus; test: Antiviral activity against Respiratory syncytial virus assessed as inhibition of viral replication; type: functional, organism-based; how it was run: as §3
[8] = tested on: Human alphaherpesvirus 2; test: Antiviral activity against HSV2 assessed as inhibition of viral replication; type: functional, organism-based; how it was run: as §3
[9] = tested on: Influenza A virus H3N2; test: Antiviral activity against Influenza A virus (A/Hong Kong/7/1987(H3N2)) assessed as inhibition of viral replication; type: functional, organism-based; how it was run: as §2
[10] = tested on: Influenza A virus; test: Antiviral activity against Influenza A virus (A/Puerto Rico/8/34(H1N1)) assessed as inhibition of viral replication; type: functional, organism-based; details: A/Puerto Rico/8/1934(H1N1); how it was run: as §2
[11] = tested on: Coxsackievirus B4; test: Antiviral activity against Coxsackievirus B4 assessed as inhibition of viral replication; type: functional, organism-based; how it was run: as §3
[12] = tested on: Vaccinia virus; test: Antiviral activity against Vaccinia virus assessed as inhibition of viral replication; type: functional, organism-based; details: Orthopoxvirus vaccinia; how it was run: as §2
[13] = tested on: Influenza B virus; test: Antiviral activity against Influenza B virus (B/Hong Kong/05/1972) assessed as inhibition of viral replication; type: functional, organism-based; how it was run: as §2
[14] = tested on: Punta Toro virus; test: Antiviral activity against Punta Toro virus assessed as inhibition of viral replication; type: functional, organism-based; how it was run: as §3
[15] = tested on: Feline coronavirus; test: Antiviral activity against Feline coronavirus assessed as inhibition of viral replication; type: functional, organism-based; how it was run: as §3
[16] = tested on: Mammalian orthoreovirus 1; test: Antiviral activity against Reovirus 1 assessed as inhibition of viral replication; type: functional, organism-based; how it was run: as §3
[17] = tested on: Human alphaherpesvirus 1; test: Antiviral activity against HSV1 assessed as inhibition of viral replication; type: functional, organism-based; how it was run: as §3
[18] = tested on: Human respirovirus 3; test: Antiviral activity against parainfluenza virus 3 assessed as inhibition of viral replication; type: functional, organism-based; how it was run: as §3

Molecule `CCN(CC)C12CC3CC(CC(CC)(C3)O1)C2` has an IC50 [1] of 14 µM and an IC50 [2] of 22 µM.

For `CCC12CC3CC(C1)CC(N(C)Cc1ccccc1)(C3)O2`, the IC50 [1] was over 200 µM and the IC50 [2] was over 500 µM.

For `c1ccc(CCNC23CC4CC(CC(C4)O2)C3)cc1`, the IC50 [1] was over 200 µM, the Activity [3] was “inactive” and the IC50 [2] was over 500 µM.

In the case of `CC(N)C12CC3CC(CC(C3)C1)C2` (stereo not given) [RIMANTADINE], the IC90 [4] is reported as 14 µM.

In the case of `c1ccc(CN(Cc2ccccc2)C23CC4CC(CC(C4)O2)C3)cc1`, the IC50 [1] is reported as over 200 µM, the Activity [3] is reported as “inactive” and the IC50 [2] is reported as over 500 µM.

With `CNC12CC3CC(CC(C3)O1)C2` the IC50 [1] was over 200 µM, the Activity [5] was “inactive” and the Activity [6] was “inactive”. For the same molecule, the Activity [7] was “inactive”, the Activity [8] was “inactive” and the Activity [9] was “inactive”. The Activity [10] was “inactive”, the Activity [3] was “inactive” and the Activity [11] was “inactive”. The Activity [12] was “inactive”, the IC50 [2] was over 500 µM and the Activity [13] was “inactive”. The Activity [14] was “inactive”, the Activity [15] was “inactive” and the Activity [16] was “inactive”. The Activity [17] was “inactive” and the Activity [18] was “inactive”.

With `CN(CCc1ccccc1)C12CC3CC(CC(C3)O1)C2` the IC50 [1] was over 200 µM, the Activity [3] was “inactive” and the IC50 [2] was over 500 µM.

In the case of `c1ccc(CNC23CC4CC(CC(C4)O2)C3)cc1`, the IC50 [1] is reported as over 200 µM, the Activity [5] is reported as “inactive” and the Activity [6] is reported as “inactive”. For the same molecule, the Activity [7] was “inactive”, the Activity [8] was “inactive” and the Activity [9] was “inactive”. For the same molecule, the Activity [10] was “inactive”, the Activity [3] was “inactive” and the Activity [11] was “inactive”. For the same molecule, the Activity [12] was “inactive”, the IC50 [2] was over 500 µM and the Activity [13] was “inactive”. For the same molecule, the Activity [14] was “inactive”, the Activity [15] was “inactive” and the Activity [16] was “inactive”. The Activity [17] was “inactive” and the Activity [18] was “inactive”.

With `CCC12CC3CC(C1)CC(NCc1ccccc1)(C3)O2` the IC50 [1] was over 200 µM and the IC50 [2] was over 500 µM.

With `NC12CC3CC(C1)CC(c1ccccc1)(C3)O2` the IC50 [1] was 226 µM, the Activity [5] was “inactive” and the Activity [6] was “inactive”. The Activity [7] was “inactive”, the Activity [8] was “inactive” and the Activity [9] was “inactive”. The Activity [10] was “inactive”, the Activity [11] was “inactive” and the Activity [12] was “inactive”. For the same molecule, the IC50 [2] was 350 µM, the Activity [13] was “inactive” and the Activity [14] was “inactive”. The Activity [15] was “inactive”, the Activity [16] was “inactive” and the Activity [17] was “inactive”. For the same molecule, the Activity [18] was “inactive”.

For `CCC12CC3CC(C1)CC(NC)(C3)O2`, the IC50 [1] was 32 µM, the Activity [5] was “inactive” and the Activity [6] was “inactive”. The Activity [7] was “inactive”, the Activity [8] was “inactive” and the Activity [9] was “inactive”. The Activity [10] was “inactive”, the Activity [11] was “inactive” and the Activity [12] was “inactive”. The IC50 [2] was 108 µM, the Activity [13] was “inactive” and the Activity [14] was “inactive”. For the same molecule, the Activity [15] was “inactive”, the Activity [16] was “inactive” and the Activity [17] was “inactive”. The Activity [18] was “inactive”.

Work on `CCC12CC3CC(C1)CC(N(C)C)(C3)O2` yielded an IC50 [1] of 55 µM, an IC50 [2] of 106 µM and an IC50 [4] of 10.9 µM. For the same molecule, the IC90 [4] was 15.5 µM.

For `CC12CC3CC(C1)CC(NN)(C3)O2`, the IC50 [1] was over 200 µM and the IC50 [2] was over 500 µM.

With `NC12CC3CC(C1)CC(C1CCCCC1)(C3)O2` the IC50 [1] was 94 µM, the Activity [5] was “inactive” and the Activity [6] was “inactive”. For the same molecule, the Activity [7] was “inactive”, the Activity [8] was “inactive” and the Activity [9] was “inactive”. The Activity [10] was “inactive”, the Activity [11] was “inactive” and the Activity [12] was “inactive”. The IC50 [2] was over 500 µM, the Activity [13] was “inactive” and the Activity [14] was “inactive”. The Activity [15] was “inactive”, the Activity [16] was “inactive” and the Activity [17] was “inactive”. The Activity [18] was “inactive”.

Molecule `NNC12CC3CC(C1)CC(c1ccccc1)(C3)O2` has an IC50 [2] of over 500 µM.

For `NC12CC3CC(CC(C3)O1)C2`, the IC50 [1] was over 200 µM, the Activity [5] was “inactive” and the Activity [6] was “inactive”. For the same molecule, the Activity [7] was “inactive”, the Activity [8] was “inactive” and the Activity [9] was “inactive”. For the same molecule, the Activity [10] was “inactive”, the Activity [3] was “inactive” and the Activity [11] was “inactive”. The Activity [12] was “inactive”, the IC50 [2] was over 500 µM and the Activity [13] was “inactive”. For the same molecule, the Activity [14] was “inactive”, the Activity [15] was “inactive” and the Activity [16] was “inactive”. For the same molecule, the Activity [17] was “inactive” and the Activity [18] was “inactive”.

`CCC12CC3CC(CC(N)(C3)O1)C2` showed an IC50 [1] of 83 µM and an IC50 [2] of 223 µM.

With `CN(Cc1ccccc1)C12CC3CC(CC(C3)O1)C2` the IC50 [1] was over 200 µM, the Activity [3] was “inactive” and the IC50 [2] was over 500 µM.

`CN(C)C12CC3CC(CC(C)(C3)O1)C2` gave an IC50 [1] of over 200 µM, an IC50 [2] of over 500 µM and an IC50 [4] of 3.97 µM. The IC90 [4] was 6.82 µM.

With `CC12CC3CC(C1)CC(N)(C3)O2` the IC50 [1] was over 200 µM and the IC50 [2] was over 500 µM.

`NC12CC3CC(CC(C3)C1)C2` [AMANTADINE] showed an IC50 [4] of over 130 µM.

Molecule `CCC12CC3CC(C1)CC(NN)(C3)O2` has an IC50 [2] of over 500 µM.
